{"data": "Measured values pooled from the literature", "target": "Dual specificity tyrosine-phosphorylation-regulated kinase 1B (DYRK1B, Homo sapiens, UniProt Q9Y463)", "note": "Lines come from different studies, so protocols differ."}
{"Structure (SMILES)": "Cc1cc(NC(=O)c2cccc3cc(-c4cccc5[nH]nc(N)c45)ccc23)ccc1F", "assay": "enzyme activity, inhibitor", "conditions": "0.1 µM", "endpoint": "activity vs control", "value": "95%"}
{"Structure (SMILES)": "COc1cccc(CCNc2nc3cc(C(=O)O)ccc3c3cnccc23)c1", "assay": "enzyme activity, inhibitor, radiometric", "conditions": "1 µM", "endpoint": "remaining activity", "value": "123%"}
{"Structure (SMILES)": "CC(=O)N1CCC(c2ccc(C(=O)NC(=N)N)cc2C(F)(F)F)CC1", "assay": "cell-free assay, competition with immobilised ligand", "conditions": "1 µM", "endpoint": "remaining binding", "value": "45%"}
{"Structure (SMILES)": "CS(=O)(=O)Nc1cccc(-c2csc(NC(=O)CSc3nc4nccnc4c(=O)n3CCc3ccccc3)n2)c1", "assay": "enzyme activity, inhibitor", "conditions": "10 µM", "endpoint": "inhibition", "value": "0%"}
{"Structure (SMILES)": "O=C(N1CCS(=O)(=O)CC1)N1C[C@H](c2ccc(OC(F)(F)F)cc2)C[C@H](c2nc(C3CC3)no2)C1", "assay": "cell-free assay, competition with immobilised ligand", "conditions": "1 µM", "endpoint": "remaining binding", "value": "93%"}
{"Structure (SMILES)": "Cn1cncc1C1=CN(c2ncnc3[nH]cnc23)CCS1", "assay": "enzyme activity, inhibitor, radiometric", "conditions": "2 µM", "endpoint": "inhibition", "value": "95.3%"}
{"Structure (SMILES)": "CCCS(=O)(=O)Nc1ccc(F)c(C(=O)c2c[nH]c3ncc(-c4ccc(Cl)cc4)cc23)c1F", "assay": "enzyme activity, inhibitor", "conditions": "1 µM", "endpoint": "inhibition", "value": "< 20%"}
{"Structure (SMILES)": "O=C(O)c1ccc2c(c1)nc(NCc1ccccc1)c1ccncc12", "assay": "enzyme activity, inhibitor, radiometric", "conditions": "1 µM", "endpoint": "remaining activity", "value": "112%"}
{"Structure (SMILES)": "C[C@@H](c1cccc(C#N)c1)n1cc(Cl)cc(C(N)=O)c1=N", "assay": "cell-free assay, competition with immobilised ligand", "conditions": "1 µM", "endpoint": "remaining binding", "value": "37%"}
{"Structure (SMILES)": "O=C(O)c1ccc2c(c1)nc(NCCc1cccc(F)c1)c1ncncc12", "assay": "enzyme activity, inhibitor, radiometric", "conditions": "1 µM", "endpoint": "remaining activity", "value": "117%"}
{"Structure (SMILES)": "CN(C)C(=O)Cn1cc(-c2nc([C@@](C)(c3ccc(-c4cnc(N)nc4)cc3)C3CC3)no2)cn1", "assay": "cell-free assay, competition with immobilised ligand", "conditions": "1 µM", "endpoint": "remaining binding", "value": "98%"}
{"Structure (SMILES)": "O=C(O)c1ccc2c(c1)nc(NCCc1cccc(Cl)c1)c1ncncc12", "assay": "enzyme activity, inhibitor, radiometric", "conditions": "1 µM", "endpoint": "remaining activity", "value": "114%"}
{"Structure (SMILES)": "COc1cc2ncnc(Nc3ccc(Oc4ccccc4)c(C)c3C)c2cc1OC", "assay": "enzyme activity, inhibitor", "conditions": "1 µM", "endpoint": "inhibition", "value": "1%"}
{"Structure (SMILES)": "CC/C(=N\\NC(=O)NCc1cccc(O)c1)c1ccc(O)c(C)c1O", "assay": "enzyme activity, inhibitor", "conditions": "0.1 µM", "endpoint": "inhibition", "value": "-5.1%"}
{"Structure (SMILES)": "O=C(O)c1ccc2c(c1)nc(Nc1ccccc1)c1ncncc12", "assay": "enzyme activity, inhibitor, radiometric", "conditions": "1 µM", "endpoint": "remaining activity", "value": "62%"}
